The values that follow come from paper PMC10205660 (Chemistry (Weinheim an der Bergstrasse, Germany), 2023).

Holding throughout (assay type): cell-based
The test system of one assay is MCF7 (breast cancer). Description: Antiproliferative activity, MCF7.
For the next assay, the system named is K562 (leukemia). Description: Antiproliferative activity, K562.
In another assay the test system is A549 (lung cancer). Description: Antiproliferative activity, A549. The note with it: Homo sapiens.
Assay [1] concerns MCF7, K562 and A549 cell lines. Put plainly: Antiproliferative activity, statements in text without a single cell line. The note with it: for fold reduction in activity compared to cruentaren A: versus cruentaren A, cell line not stated; for antiproliferative activity at highest concentration: at 4 μM.
Assay [2] has as its system Hsp90-dependent client proteins (pAkt, Cyclin D1, GLUT1), Hsp70, Hsp90 in MCF7 cells. Particulars: MCF7, 48 h, Western blot; versus vehicle 0.25% DMSO. The essentials:
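MCF7 cells exposed to test compound at the stated amounts for 48 h, alongside vehicle (0.25% DMSO) and 1 μM geldanamycin as the reference Hsp90 inhibitor. Cell lysates were immunoblotted for pAkt, Cyclin D1, GLUT1, Hsp70, Hsp90 and F1F0 ATP synthase.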

Setting [3] is: Homo sapiens, MCF7, read-out: IC50 values MCF7, MCF7.
The mark [4] stands for this setting: Homo sapiens, K562, read-out: IC50 values K562, K562.
The mark [5] stands for this setting: A549, read-out: IC50 values A549.
[6] abbreviates: Homo sapiens, MCF7, read-out: IC50 values MCF7.
Where [7] appears, read: Homo sapiens, K562, read-out: IC50 values K562.

Like-named read-outs stand apart in the source and are kept apart here.

Take `CCC[C@H](O)[C@@H](C)C(=O)NC[C@@H]1C[C@@H]1C[C@@H](C)[C@@H](O)[C@H](C)[C@@H]1C/C=C\C[C@H](C)[C@H](O)Cc2cc(OC)cc(O)c2C(=O)O1` [Compound 15, (2R,3S)-N-(((1R,2R)-2-((2R,3R,4S)-4-((3S,8S,9R,Z)-9,14-dihydroxy-12-methoxy-8-methyl-1-oxo-3,4,7,8,9,10-hexahydro-1H-benzo[c][1]oxacyclododecin-3-yl)-3-hydroxy-2-methylpentyl)cyclopropyl)methyl)-3-hydroxy-2-methylhexanamide]: the IC50 – broadly, the concentration that inhibits the measured activity by half – came to 520 nM with MCF7 (breast cancer) (setting [3]), 1120 nM in the assay with K562 (leukemia) (setting [4]) and 1240 nM with A549 (lung cancer) (setting [5]). In assay [1], the “fold reduction in activity compared to cruentaren A” value came out at 100 fold.

Consider `CCC[C@H](OC(C)=O)[C@@H](C)C(=O)NC/C=C\C[C@@H](C)[C@@H](O)[C@H](C)[C@@H]1C/C=C\C[C@H](C)[C@H](OC(C)=O)Cc2cc(OC)cc(O)c2C(=O)O1` [Compound 8, (2R,3S)-1-(((5R,6R,7S,Z)-7-((3S,8S,9R,Z)-9-acetoxy-14-hydroxy-12-methoxy-8-methyl-1-oxo-3,4,7,8,9,10-hexahydro-1H-benzo[c][1]oxacyclododecin-3-yl)-6-hydroxy-5-methyloct-2-en-1-yl)amino)-2-methyl-1-oxohexan-3-yl acetate], for which the IC50 in the assay on MCF7 (breast cancer) (setting [6]) was found to be 574 nM; with K562 (leukemia) (setting [7]), 1280 nM; in the assay with A549 (lung cancer) (setting [5]), 3360 nM.

Consider `CCC[C@H](O)[C@@H](C)C(=O)NC/C=C\C[C@@H](C)[C@@H](O)[C@H](C)[C@@H]1C/C=C\C[C@H](C)[C@H](OC(=O)CN)Cc2cc(OC)cc(O)c2C(=O)O1` [Compound 3, (3S,8S,9R,Z)-14-hydroxy-3-((2S,3R,4R,Z)-3-hydroxy-8-((2R,3S)-3-hydroxy-2-methylhexanamido)-4-methyloct-6-en-2-yl)-12-methoxy-8-methyl-1-oxo-3,4,7,8,9,10-hexahydro-1H-benzo[c][1]oxacyclododecin-9-yl glycinate], for which the IC50 is 87.5 nM with MCF7 (breast cancer) (setting [6]), 14.8 nM in the assay on K562 (leukemia) (setting [7]) and 1740 nM in the assay with A549 (lung cancer) (setting [5]). The “fold difference of IC50 versus cruentaren A” value in the assay on K562 (leukemia) (K562, versus cruentaren A) is 10 fold.

Turning to `CCC[C@H](O)[C@@H](C)C(=O)NC/C=C\C[C@@H](C)[C@@H](O)[C@H](C)[C@@H]1C/C=C\C[C@H](C)[C@H](OC(C)=O)Cc2cc(OC)cc(O)c2C(=O)O1` [Compound 10, (3S,8S,9R,Z)-14-hydroxy-3-((2S,3R,4R,Z)-3-hydroxy-8-((2R,3S)-3-hydroxy-2-methylhexanamido)-4-methyloct-6-en-2-yl)-12-methoxy-8-methyl-1-oxo-3,4,7,8,9,10-hexahydro-1H-benzo[c][1]oxacyclododecin-9-yl acetate], the half-maximal inhibitory concentration (IC50) in the assay with MCF7 (breast cancer) (Homo sapiens, MCF7, read-out: IC50 MCF7, MCF7) was determined as 170 nM; in the assay with MCF7 (breast cancer) (setting [3]), 174 nM; in the assay on K562 (leukemia) (Homo sapiens, K562, read-out: IC50 K562, K562) it was 1160 nM; with K562 (leukemia) (setting [4]), 1160 nM; in the assay on A549 (lung cancer) (A549, read-out: IC50 A549), 1960 nM; in the assay with A549 (lung cancer) (setting [5]), 1960 nM.

In the case of `CCC[C@H](O)[C@@H](C)C(=O)NC[C@H](O)[C@H](O)C[C@@H](C)[C@@H](O)[C@H](C)[C@@H]1C/C=C\C[C@H](C)[C@H](O)Cc2cc(OC)cc(O)c2C(=O)O1` [Compound 14, (2R,3S)-N-((2S,3R,5R,6R,7S)-7-((3S,8S,9R,Z)-9,14-dihydroxy-12-methoxy-8-methyl-1-oxo-3,4,7,8,9,10-hexahydro-1H-benzo[c][1]oxacyclododecin-3-yl)-2,3,6-trihydroxy-5-methyloctyl)-3-hydroxy-2-methylhexanamide], the concentration for half-maximal inhibition (IC50) with MCF7 (breast cancer) (setting [3]) came out at 189 nM; in the assay on K562 (leukemia) (setting [4]), 1270 nM; in the assay with A549 (lung cancer) (setting [5]), 1540 nM. The “fold reduction in activity compared to cruentaren A” value in assay [1] was ~ 40 fold.

Consider `CCC[C@H](O)[C@@H](C)C(=O)NC/C=C\C[C@@H](C)[C@@H](O)[C@H](C)[C@@H]1C/C=C\C[C@H](C)[C@H](OC(=O)[C@H](N)C(C)C)Cc2cc(OC)cc(O)c2C(=O)O1` [Compound 5, (3S,8S,9R,Z)-14-hydroxy-3-((2S,3R,4R,Z)-3-hydroxy-8-((2R,3S)-3-hydroxy-2-methylhexanamido)-4-methyloct-6-en-2-yl)-12-methoxy-8-methyl-1-oxo-3,4,7,8,9,10-hexahydro-1H-benzo[c][1]oxacyclododecin-9-yl D-valinate], for which the half-maximal inhibitory concentration (IC50) with MCF7 (breast cancer) (setting [3]) stood at 101 nM; in the assay on K562 (leukemia) (setting [4]), 968 nM; in the assay with A549 (lung cancer) (setting [5]) it was 1330 nM.

For `CCC[C@H](O)[C@@H](C)C(=O)NC/C=C\C[C@@H](C)[C@@H](OC(C)=O)[C@H](C)[C@@H]1C/C=C\C[C@H](C)[C@H](OC(C)=O)Cc2cc(OC)cc(O)c2C(=O)O1` [Compound 11, (2R,3R,4R,Z)-2-((3S,8S,9R,Z)-9-acetoxy-14-hydroxy-12-methoxy-8-methyl-1-oxo-3,4,7,8,9,10-hexahydro-1H-benzo[c][1]oxacyclododecin-3-yl)-8-((2R,3S)-3-hydroxy-2-methylhexanamido)-4-methyloct-6-en-3-yl acetate], the IC50 in the assay on MCF7 (breast cancer) (setting [6]), in the assay with K562 (leukemia) (setting [7]) and in the assay on A549 (lung cancer) (setting [5]) was more than 4000 nM each time. Moreover, in assay [1], the “antiproliferative activity at highest concentration” value is “inactive”.

Turning to `CCC[C@H](O)[C@@H](C)C(=O)NCCCC[C@@H](C)[C@@H](O)[C@H](C)[C@@H]1CCCC[C@H](C)[C@H](O)Cc2cc(OC)cc(O)c2C(=O)O1` [Compound 12, (2R,3S)-N-((5R,6R,7S)-7-((3S,8S,9R)-9,14-dihydroxy-12-methoxy-8-methyl-1-oxo-3,4,5,6,7,8,9,10-octahydro-1H-benzo[c][1]oxacyclododecin-3-yl)-6-hydroxy-5-methyloctyl)-3-hydroxy-2-methylhexanamide], the results for the IC50 in the assay on MCF7 (breast cancer) (setting [3]), in the assay with K562 (leukemia) (setting [4]) and in the assay with A549 (lung cancer) (setting [5]) were 179 nM, 1390 nM and 4000 nM, respectively.

Turning to `CCC[C@H](O)[C@@H](C)C(=O)NC/C=C\C[C@@H](C)[C@@H](O)[C@H](C)[C@@H]1C/C=C\C[C@H](C)[C@H](OC(=O)[C@@H](C)N)Cc2cc(OC)cc(O)c2C(=O)O1` [Compound 4, (3S,8S,9R,Z)-14-hydroxy-3-((2S,3R,4R,Z)-3-hydroxy-8-((2R,3S)-3-hydroxy-2-methylhexanamido)-4-methyloct-6-en-2-yl)-12-methoxy-8-methyl-1-oxo-3,4,7,8,9,10-hexahydro-1H-benzo[c][1]oxacyclododecin-9-yl D-alaninate], the IC50 in the assay with MCF7 (breast cancer) (setting [3]) was found to be 55.5 nM; in the assay with K562 (leukemia) (setting [4]) it was 1320 nM; in the assay with A549 (lung cancer) (setting [5]), 2450 nM. Besides, in assay [2], the “levels of Hsp70 and Hsp90 (heat shock response)” value is “remained at the same level as vehicle control”.

Take `CCC[C@H](OC(=O)[C@H](N)Cc1ccccc1)[C@@H](C)C(=O)NC/C=C\C[C@@H](C)[C@@H](O)[C@H](C)[C@@H]1C/C=C\C[C@H](C)[C@H](OC(=O)[C@H](N)Cc2ccccc2)Cc2cc(OC)cc(O)c2C(=O)O1` [Compound 7, (2R,3S)-1-(((5R,6R,7S,Z)-7-((3S,8S,9R,Z)-9-((D-phenylalanyl)oxy)-14-hydroxy-12-methoxy-8-methyl-1-oxo-3,4,7,8,9,10-hexahydro-1H-benzo[c][1]oxacyclododecin-3-yl)-6-hydroxy-5-methyloct-2-en-1-yl)amino)-2-methyl-1-oxohexan-3-yl D-phenylalaninate]: the IC50 in the assay with MCF7 (breast cancer) (setting [3]) worked out at 51 nM; with MCF7 (breast cancer) (read-out: IC50 values MCF7, MCF7), 51.3 nM; in the assay with K562 (leukemia) (setting [4]) it was 65 nM; in the assay with K562 (leukemia) (read-out: IC50 values K562, K562), 64.6 nM; with A549 (lung cancer) (setting [5]), 2460 nM.

For the compound `CCC[C@H](OC(C)=O)[C@@H](C)C(=O)NC/C=C\C[C@@H](C)[C@@H](OC(C)=O)[C@H](C)[C@@H]1C/C=C\C[C@H](C)[C@H](OC(C)=O)Cc2cc(OC)cc(O)c2C(=O)O1` [Compound 9, (2R,3R,4R,Z)-2-((3S,8S,9R,Z)-9-acetoxy-14-hydroxy-12-methoxy-8-methyl-1-oxo-3,4,7,8,9,10-hexahydro-1H-benzo[c][1]oxacyclododecin-3-yl)-8-((2R,3S)-3-acetoxy-2-methylhexanamido)-4-methyloct-6-en-3-yl acetate], the IC50 in the assay on MCF7 (breast cancer) (setting [6]), in the assay on K562 (leukemia) (setting [7]) and in the assay with A549 (lung cancer) (setting [5]) was more than 4000 nM in each case. The “antiproliferative activity at highest concentration” value in assay [1] was “inactive”.

For `CCC[C@H](O)[C@@H](C)C(=O)NC/C=C\C[C@@H](C)[C@@H](O)[C@H](C)[C@@H]1C/C=C\C[C@H](C)[C@H](OC(=O)[C@H](N)Cc2ccccc2)Cc2cc(OC)cc(O)c2C(=O)O1` [Compound 6, (3S,8S,9R,Z)-14-hydroxy-3-((2S,3R,4R,Z)-3-hydroxy-8-((2R,3S)-3-hydroxy-2-methylhexanamido)-4-methyloct-6-en-2-yl)-12-methoxy-8-methyl-1-oxo-3,4,7,8,9,10-hexahydro-1H-benzo[c][1]oxacyclododecin-9-yl D-phenylalaninate], the IC50 with MCF7 (breast cancer) (setting [3]) is 114 nM; in the assay on K562 (leukemia) (setting [4]), 1120 nM; in the assay on A549 (lung cancer) (setting [5]), 1280 nM.

As for `COC1=C2C[C@@H](C)C[C@H](OC)[C@H](O)[C@@H](C)/C=C(\C)[C@H](OC(N)=O)[C@@H](OC)/C=C\C=C(/C)C(=O)NC(=CC1=O)C2=O` [geldanamycin, reference compound], the “levels of Hsp70 and Hsp90 (heat shock response)” value in assay [2] is given as “increased”.

As to `CCC[C@H](O)[C@@H](C)C(=O)NC/C=C\C[C@@H](C)[C@@H](O)[C@H](C)[C@@H]1C/C=C\C[C@H](C)C(=O)Cc2cc(OC)cc(O)c2C(=O)O1` [Compound 2, (2R,3S)-3-hydroxy-N-((5R,6R,7S,Z)-6-hydroxy-7-((3S,8S,Z)-14-hydroxy-12-methoxy-8-methyl-1,9-dioxo-3,4,7,8,9,10-hexahydro-1H-benzo[c][1]oxacyclododecin-3-yl)-5-methyloct-2-en-1-yl)-2-methylhexanamide], the half-inhibitory concentration (IC50) came out at 972 nM with MCF7 (breast cancer) (setting [6]), 1280 nM with K562 (leukemia) (setting [7]) and 1640 nM in the assay on A549 (lung cancer) (setting [5]).
